FLuc act counter: FLuc activators, initial screening, artefact control for FLuc-dependent activation tests, biochemical, ATPlite luminescence; Luciferin 4-monooxygenase (Photinus pyralis), P08659; ATPlite luciferase biochemical, 10 min; 0 = ATP-free wells, 1 = DMSO control; activation factor at 10 µM; 200,000 tested, under 10 active;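 active = luciferase activation factor, scaled between plate controls, of at least 2 with compound at 10 µM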
Target sequence (P08659 whole entry, looked up): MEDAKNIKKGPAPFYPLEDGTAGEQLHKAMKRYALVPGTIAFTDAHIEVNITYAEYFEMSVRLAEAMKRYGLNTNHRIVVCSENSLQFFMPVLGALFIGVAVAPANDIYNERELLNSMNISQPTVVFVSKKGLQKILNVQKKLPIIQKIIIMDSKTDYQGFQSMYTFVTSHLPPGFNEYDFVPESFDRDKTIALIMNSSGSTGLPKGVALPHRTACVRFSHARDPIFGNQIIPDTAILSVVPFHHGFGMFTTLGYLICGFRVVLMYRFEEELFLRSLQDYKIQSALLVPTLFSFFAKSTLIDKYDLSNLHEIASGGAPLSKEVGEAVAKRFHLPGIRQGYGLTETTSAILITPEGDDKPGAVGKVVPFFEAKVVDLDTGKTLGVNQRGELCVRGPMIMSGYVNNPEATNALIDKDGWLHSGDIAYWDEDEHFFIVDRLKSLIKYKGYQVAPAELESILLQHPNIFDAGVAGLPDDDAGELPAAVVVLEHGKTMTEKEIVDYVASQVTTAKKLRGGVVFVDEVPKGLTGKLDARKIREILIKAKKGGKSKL
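Assay system: Luciferase/luciferin reagent mix; Medium: PBS as buffer for the ATP substrate; Dosing: test compounds dosed from 2 mM stocks in 100% DMSO; Times: 10 min, room temperature; Signal: luminescence from luciferase reaction; Read-out: luciferase activation; Controls: No-ATP low control, compound-free enzyme-plus-ATP high control.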
FLuc inhib CS: firefly luciferase enzyme inhibitors, primary screen, artefact control for luciferase-based inhibitor screens, biochemical, luminescence, ATPLite; Luciferin 4-monooxygenase (Photinus pyralis), P08659; inhibition, % at 10 µM; AID 1006, 2008; 10 min; 200,000 tested, 1.5% active;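 active = inhibition above about 50% when tested at 10 µM, limit read from the data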
C8 TRAIL sens: viability loss with TRAIL in NB7+C8 cells, primary screen, TRAIL sensitizer project, cell-based, ATPlite luminescence | inhibition (viability loss, TRAIL sensitization), % at 10 µM | 360,000 tested, 1% active | AID 624354, 2012;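 active = compounds causing at least 50% loss of cell viability in the single-dose screen, relative to plate controls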
PPC-1+TRAIL kill: compounds killing PPC-1 cancer cells with TRAIL present, primary screen, TRAIL potentiator project, ATPLite luminescence, uHTS; 220,000 tested, 0.41% active; PPC-1 cells + TRAIL, ATPLite viability luminescence; cell killing (% activity), % at 4 µM or 5 µM; AID 1443, 2008;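 active = cell killing above 50% in the first pass at 4 µM, then a duplicate retest at 5 µM averaging 50% or more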;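 note: plate controls were cells with TRAIL plus DMSO for no effect and medium-only wells lacking cells for full effect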
PPC1 cytotox: cytotoxicity in PPC-1 cells, confirmation, cytotoxicity control for TRAIL apoptosis potentiator project, cell-based, ATP content luminescence; shares compounds with PPC-1+TRAIL kill; PPC-1 viability, ATPlite luminescence, overnight; cytotoxicity, % at 5 µM; 1,200 tested, 50% active; AID 1447, 2008;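 active = reconfirmed compounds whose average cytotoxicity reaches 50% or more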;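 note: 0% = DMSO-treated cells and 100% = wells holding medium but no cells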
* hit, by the source's call; nt = no result shown. A selection: hits, their analogues and other compounds. The true share with any hit is near 1.5%.

SMILES	FLuc act counter	FLuc inhib CS	C8 TRAIL sens	PPC-1+TRAIL kill	PPC1 cytotox
Cc1nc2cc(NC(=O)N3c4ccccc4CC3C)ccc2n1C (configuration not stated)	0.1	86*	65*	68*	63*
O=C(CNC(=O)c1cccc(F)c1)N/N=C/c1cccs1	nt	nt	-10	nt	nt
Cc1ccc(/C=C(\C#N)C(=O)NCC2CCCO2)o1 (configuration not stated)	1	-1	-10	-5	nt
Nc1ccc(O)c(-c2nc3ccccc3s2)c1	0.8	21	11	-2	nt
Cc1ccc(C(=O)Nc2ccc3nccnc3c2)cc1	0.1	89*	76*	74*	74*
COc1ccc(-c2cc(C(=O)O)c3ccccc3n2)c(OC)c1	1	0	-13	4	nt
COC(=O)Cc1ccc(NC(=S)N2CCN(c3ccc(OC)cc3)CC2)cc1	1	-3	-7	19	nt
CN(CC(=O)Nc1ccccc1Cl)C(=O)c1cc(C2CC2)nn1-c1ccccc1	nt	nt	0	nt	nt
c1csc(-c2nnc(-c3ccc(N4CCOCC4)cc3)o2)c1	0.3	71*	51*	46	47
Nc1cccc(-c2nc3ccc(N)cc3s2)c1	0.1	93*	70*	74*	72*
CCOc1ccc(C(=O)Nc2cccc(C)n2)cc1	0.2	79*	57*	51*	52*
Cc1cc(NC(=O)c2ccc3c(c2)OCCO3)ccc1NC(=O)c1ccco1	0.2	82*	63*	51*	50
O=C1c2ccccc2C(=O)C1c1ccc2ccccc2n1	0.1	91*	84*	84*	80*
O=C1C(Nc2ccc(O)cc2)=C/C(=N/S(=O)(=O)c2cccs2)c2ccccc21	0.9	14	96*	73*	74*
COCCNc1cc(C)nc2cc(-c3ccc(C)cc3)nn12	0.7	35	10	14	nt
Cc1ccc(C(=O)C2C(=O)C3CCC2C3)cc1 (configuration not stated)	nt	nt	0	nt	nt
CC(C)c1nc(NCC2CCCO2)c(C#N)c2c1COC(C)(C)C2 (configuration not stated)	1	-4	-12	-2	-7
Cc1cc(=O)c(C(=O)O)nn1-c1ccccc1F	nt	nt	-1	nt	nt
COC(=O)C(C(=O)OC)c1ncccc1NS(=O)(=O)c1ccc(C)cc1	nt	nt	4	nt	nt
COc1cc(C)nc(NC(=O)NC(=O)c2ccc(C(F)(F)F)cc2)n1	nt	nt	16	nt	nt
COCCNC(=O)CN(Cc1cccs1)C(=O)CCC(=O)Nc1nccs1	1.1	-10	-7	10	nt
CC(=Nc1ccc(C)cc1C)c1sc2ccccc2c1O	0.2	85*	65*	32	27
COc1cc2c(=O)n(CCC(=O)NCC3CCCO3)c(=O)n(CC(=O)Nc3ccc(C)cc3C)c2cc1OC (configuration not stated)	nt	nt	-8	nt	nt
CCN(CC)CCNC(=O)c1cc2cc(Br)ccc2s1	1.1	-8	15	-5	nt
Cc1csc(NC(=O)CN2C(=O)COc3ccc(Cl)cc32)n1	nt	nt	31	nt	nt
SMILES	FLuc act counter	FLuc inhib CS	C8 TRAIL sens	PPC-1+TRAIL kill	PPC1 cytotox
Oc1ccc(/C=C/c2ccc3ccccc3n2)cc1	0.1	86*	72*	56*	56*
N/C(=N\OC(=O)c1ccccc1Cl)c1ccccn1	0.1	93*	79*	66*	70*
CCn1c(SC)nc2c(c1=O)SC(C)C2 (configuration not stated)	1.1	-6	-3	3	4
O=C(CSc1ccc([N+](=O)[O-])cn1)Nc1ccc2c(c1)OCO2	nt	nt	-5	nt	nt
Cc1ccc(CSc2nc3ncccc3[nH]2)cc1	0.2	83*	67*	49	48
CN(C)c1ccc(-c2nc3ccccc3c(=O)[nH]2)cc1	nt	nt	93*	88*	88*
O=C(NC(=O)c1ccccc1O)c1ccc2c(c1)CCO2	nt	nt	74*	69*	68*
S=C(NN=Cc1ccc2c(c1)OCO2)NN=Cc1ccc2c(c1)OCO2	nt	nt	1	nt	nt
CCC(=O)Nc1nonc1-c1nc2ccccc2n1CC(C)C	1.1	-7	12	-8	-13
Cc1ccc(CN2CCN(CC3CC4C=CC3C4)CC2)cc1 (configuration not stated)	1	-5	-10	0	7
CC(=O)Nc1nonc1-c1nc2ccccc2n1CC1CC1	1	-2	16	2	nt
Cc1cc(=O)n2nc(N3CCCC(C(=O)N4CCN(c5ccccc5)CC4)C3)sc2n1 (configuration not stated)	1	-5	8	1	31
Cc1ccc(C2CC2c2n[nH]c(=S)n2-c2cccc(C)c2)cc1 (configuration not stated)	1	1	15	11	nt
CCN(CC)c1ccc(NC(=S)Nc2ccc(F)cc2)cc1	1	0	3	16	6
COCCNC(=O)c1ccc2c3n(nc2c1)-c1ccccc1CO3	nt	nt	58*	50*	55*
O=C(CSc1nnc(NC(=O)c2c(F)cccc2F)s1)NCC1CCCO1 (configuration not stated)	nt	nt	-3	nt	nt
O=C(/C=C/Nc1ccc(Br)cc1F)c1ccco1	0	97*	91*	89*	89*
CCOC(=O)c1c(NC(=O)c2noc(C)c2[N+](=O)[O-])sc(C(C)=O)c1C	1.1	-6	-2	5	-2
CCCN1C(=O)COc2ccc(-c3n[nH]c(=O)c4ccccc34)cc21	1.1	-6	-2	4	nt
CCC(C)c1ccc(-c2cc(C(=O)OCC(=O)Nc3cc(C)on3)c3ccccc3n2)cc1 (configuration not stated)	0.8	18	83*	83*	80*
c1ccc2[nH]c(-c3cscn3)nc2c1	0.8	18	2	12	nt
COC(=O)c1nc2n(n1)C(c1ccccc1OC)C1=C(CCCC1=O)N2 (configuration not stated)	1	0	12	19	nt
Cc1ccnc(NC(=O)COc2ccccc2[N+](=O)[O-])c1	0.2	81*	52*	44	52*
C=CCNC(=O)c1ccc2c3n(nc2c1)-c1ccccc1CO3	nt	nt	86*	84*	84*
CCOC(=O)c1c(C)nc2ccc(Cl)cc2c1-c1ccccc1	1.1	-6	3	12	nt
SMILES	FLuc act counter	FLuc inhib CS	C8 TRAIL sens	PPC-1+TRAIL kill	PPC1 cytotox
Cc1csc(N(C)C(=O)CSc2nnc(COc3ccccc3C)o2)n1	1	-2	20	-21	-15
COCCN(C(=O)c1cc(OC)c(OC)c(OC)c1)c1c(N)n(Cc2ccccc2)c(=O)[nH]c1=O	1	-3	-4	10	3
COc1ccc(-c2cc(=O)c3ccccc3o2)cc1	nt	nt	32	-3	nt
O=C(N/N=C/c1ccc2nccnc2c1)c1ccccc1O	nt	nt	nt	63*	63*
CS(=O)(=O)N1CCN(C(=O)Cc2ccc(Br)cc2)CC1	nt	nt	-13	nt	nt
O=C(Nc1ccc2c(c1)OCCO2)c1ccc(Br)o1	0.2	82*	61*	52*	51*
Cc1ccc(-c2cc(C(=O)N3CCN(c4ccc(F)cc4)CC3)c3ccccc3n2)o1	0.7	29	11	33	30

Screening data (PubChem)
